One assay can be described thus: Antioxidant. Particulars: read-out: IC50 antioxidant activity; DPPH, absorbance at 517 nm. The procedure, abridged:
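Test compound stocks at 22 mg/mL, diluted to working concentrations. DPPH radical was prepared at 4 mg per 100 mL pure methanol. Sample dilution and DPPH solution were mixed 1:2 by volume and left undisturbed overnight. Ascorbic acid in water served as the reference and was treated the same way. Absorbance was read at 517 nm, in triplicate.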
(In general: Loss of DPPH colour is used to gauge radical scavenging.)

A further assay addresses T1, α-amylase (Homo sapiens, UniProt P04746).
T1 sequence (P04746 16-511): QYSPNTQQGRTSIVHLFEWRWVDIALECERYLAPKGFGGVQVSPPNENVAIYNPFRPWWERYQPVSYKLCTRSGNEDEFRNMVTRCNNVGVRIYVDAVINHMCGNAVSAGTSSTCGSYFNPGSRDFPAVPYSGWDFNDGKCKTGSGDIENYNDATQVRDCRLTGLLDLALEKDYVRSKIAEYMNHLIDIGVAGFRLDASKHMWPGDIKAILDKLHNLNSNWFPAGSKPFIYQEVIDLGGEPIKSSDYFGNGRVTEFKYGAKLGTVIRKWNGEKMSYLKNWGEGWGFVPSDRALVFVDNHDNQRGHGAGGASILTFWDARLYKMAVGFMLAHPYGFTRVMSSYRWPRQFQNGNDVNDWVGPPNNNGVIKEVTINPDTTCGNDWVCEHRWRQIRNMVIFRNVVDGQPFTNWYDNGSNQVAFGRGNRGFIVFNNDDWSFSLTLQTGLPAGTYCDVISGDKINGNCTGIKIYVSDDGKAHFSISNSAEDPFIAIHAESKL
Kind of assay: In vitro antidiabetic. The assay is classed as biochemical.

A word on the IC50: it is the concentration that gives 50% inhibition.

Turning to `C=CCOC(=O)c1ccccc1C(=O)OCC` [HR3, 1-allyl 2-ethyl phthalate], the IC50 in the assay “Antioxidant” was 15.1 µM.

For `CC(C)CCCCCOC(=O)c1ccccc1C(=O)OCCCCCC(C)C` [HR5, bis (6-methylheptyl) phthalate], the IC50 is 15.6 µM in “Antioxidant” and 11.7 µM against α-amylase. The “inhibition against diabetes (in words)” value on α-amylase (conclusion, qualitative grade) is reported as “excellent inhibition”.
